IDE act: IDE (human) activation, cell-based; HEK cells, FAbeta-B cleavage, fluorescence polarization; 0% vehicle, 100% cell-free pure enzyme wells; activation, % at 5.96 µM; P14735; AID 493087; actives 0.073% (n = 340,000);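 active = activation above the mean of all tested compounds plus 3 SD, set per screening campaign, cut at about 17% in these data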
CSN deneddyl inh: blocks human CSN-mediated cullin deneddylation | Purified CSN, SCF-Nedd8-OG deneddylation, fluorescence polarization | Q92905 | AID 651999 | actives 0.38% (n = 360,000) | inhibition, % at 12.5 µM;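 active = pattern-corrected inhibition above about 35%, with an unprinted fluorescence ratio check between 0.5 and 1.5, limit read from the data, passing the limit was not always enough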
Target sequence (Q92905 whole entry, looked up, one chain of several): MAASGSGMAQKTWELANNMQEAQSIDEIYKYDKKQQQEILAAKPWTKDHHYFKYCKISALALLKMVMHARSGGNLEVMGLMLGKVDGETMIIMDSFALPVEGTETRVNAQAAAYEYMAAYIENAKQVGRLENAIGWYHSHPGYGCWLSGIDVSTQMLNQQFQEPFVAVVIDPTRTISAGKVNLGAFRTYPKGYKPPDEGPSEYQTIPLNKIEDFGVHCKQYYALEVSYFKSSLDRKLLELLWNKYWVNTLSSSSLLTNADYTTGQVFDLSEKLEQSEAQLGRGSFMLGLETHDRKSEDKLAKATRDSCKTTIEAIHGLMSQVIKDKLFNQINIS
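Material: human Csn5 produced in HEK293T cells; Input: enzyme 0.24 nM; Reagent: SCFSkp2-Nedd8OG substrate at 10 nM final; Dosing: 12.5 µM compound; Incubation: 90 min reaction at room temperature; Detection: fluorescence polarization of the substrate; Evaluation: % inhibition of substrate cleavage by Csn5; Control set: substrate-only high control, full reaction low control.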
TPT1 inhibitor: blocks Candida albicans tRNA 2'-phosphotransferase | recombinant caTPT1, FP RNA substrate dephosphorylation | actives 0.81% (n = 300,000) | inhibition, % at 5 µM;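 active = inhibition above the mean of all tested compounds plus 3 SD, set per screening campaign, cut at about 24% in these data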
Rpn11 inh: inhibitors of human proteasome Rpn11. AID 588493. O00487. actives 0.59% (n = 360,000). calls only at 20 µM. human 26S proteasome, Ub4-pepOG fluorescence polarization; 20S core pre-blocked with epoxomicin;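 active = inhibition at 20 µM, scaled to each plate's controls, above about 33%, limit read from the data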
Target sequence (O00487 whole entry, looked up): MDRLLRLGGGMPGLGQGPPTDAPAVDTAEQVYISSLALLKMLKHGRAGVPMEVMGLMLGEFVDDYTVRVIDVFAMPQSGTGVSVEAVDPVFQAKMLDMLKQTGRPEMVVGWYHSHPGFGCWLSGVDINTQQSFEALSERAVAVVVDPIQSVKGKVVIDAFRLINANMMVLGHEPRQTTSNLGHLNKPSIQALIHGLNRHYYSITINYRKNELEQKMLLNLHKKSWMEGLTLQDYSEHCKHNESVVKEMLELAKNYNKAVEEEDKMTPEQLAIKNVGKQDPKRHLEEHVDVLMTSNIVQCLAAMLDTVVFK
HNF4A DNA FP: change in binding of human HNF4 alpha to DNA; P41235; HNF4a-FITC DNA binding, fluorescence polarization, 1 h; activity change, % at 10 µM; actives 0.3% (n = 360,000); AID 1224865; in the data active = activity change above about 30%, passing the limit was not always enough
IDE cell inh: inhibits human insulin-degrading enzyme in HEK cells; P14735; FAbetaB cleavage, fluorescence polarization; inhibition, % at 5.59 µM; actives 0.41% (n = 320,000); AID 434962;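 active = percent inhibition above the average of all tested compounds plus 3 SD, set per screening campaign, cut at about 16% in these data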;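 also: IDE supplied by intact live HEK cells; FP after avidin binding of uncleaved biotin substrate so inhibition keeps polarization high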
IDE inh confirm: confirmation of human insulin-degrading enzyme inhibitors in cells; shares compounds with IDE cell inh; HEK cells, FAbetaB cleavage, fluorescence polarization; inhibition, % at 5.59 µM; actives 51% (n = 1,200);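 active = mean inhibition across triplicate wells above the cutoff set by the earlier primary insulin-degrading enzyme screen, cut at about 16% in these data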
HEK cytotox: counter-screen for IDE inhibitors: cytotoxicity in HEK cells. inhibition, % at 5.59 µM. actives 28% (n = 1,200). shares compounds with IDE cell inh. HEK293 cytotoxicity, ATP luminescence; in the data active = inhibition above about 22%
Each line names hits and unclear results; the compound was inactive in the other large screens (follow-up assays come after a bar, where shown). A selection: hits, their analogues and other compounds. The true share with any hit is near 1.7%.

CCN1C(=O)/C(=C/C=C2/Sc3ccc4ccccc4c3N2CCO)SC1=S	IDE cell inh 23.6 | IDE inh confirm inactive | HEK cytotox inactive
S=C(NCC1CCCO1)N1CCN(c2cccc(Cl)c2)CC1 (configuration not stated)	none
C=CCNc1ncnc2c1[nH]c1ccc(Cl)cc12	IDE cell inh 30 | IDE inh confirm inactive | HEK cytotox 47
N#Cc1c(-c2ccc(F)cc2)cc(-c2cccnc2)nc1N	none
Cn1c(=O)c2c(nc(Br)n2CC(=O)C23CC4CC(CC(C4)C2)C3)n(C)c1=O	none
C[C@@H]1C=C(C(=O)NCc2nc3ccccc3[nH]2)O[C@H](OCCCCO)C1	IDE cell inh 17.0 | IDE inh confirm inactive | HEK cytotox inactive
O=C(O)c1cccnc1C(=O)c1ccccc1	none
COc1ccc(C(CC(=O)N2CCCCC2)c2c(OC)cc(OC)c3c(-c4ccccc4)cc(=O)oc23)cc1 (configuration not stated)	none
Cn1c(-c2ccccc2)cc2onc(-c3ccccc3)c2c1=O	none
CCCCn1c(N)c(N(CCOC)C(=O)CCN2C(=O)C3CC=CCC3C2=O)c(=O)[nH]c1=O (configuration not stated)	none (no result: TPT1 inhibitor, IDE cell inh)
Cn1nc(-c2ccccc2F)c2cc(C(=O)Nc3ccc4c(c3)OCCO4)sc21	none
CC(C)c1ccc(CNc2ccc(N3CCOCC3)cc2)cc1	none
CC1(C(=O)Nc2cccc3cccnc23)CCN1Cc1cccc2c1OCO2 (configuration not stated)	none (no result: IDE act, TPT1 inhibitor, IDE cell inh)
Cc1ccc2[nH]c3c(NCc4ccco4)ncnc3c2c1	IDE cell inh 64.8 | IDE inh confirm 53.2 | HEK cytotox 53.1
O=C(CCCNC(=O)c1ccc(Cl)cc1)Nc1ccccc1C(F)(F)F	none
CCOC(=O)CC1C(=O)NCCN1c1nc2ccc(C)cn2c(=O)c1/C=C1\SC(=S)N(CC(C)C)C1=O (configuration not stated)	TPT1 inhibitor 122, IDE cell inh 56 (not shown: Rpn11 inh) | IDE inh confirm 58 | HEK cytotox inactive
O=C(N/N=C/c1cccc([N+](=O)[O-])c1)c1cccc(Br)c1	none
CCC(C)C(NC(=O)c1ccccc1NC(=O)c1ccccc1)C(=O)N1CCOCC1 (configuration not stated)	none
Cc1sc2ccc3sccc3c2[n+]1C	IDE cell inh 20 | IDE inh confirm inactive | HEK cytotox inactive
CCOc1ccc(NC(=O)CSc2nc3c(c(=O)n2C)SC(C)C3)cc1 (configuration not stated)	IDE cell inh 16.2 | IDE inh confirm inactive | HEK cytotox inactive
COC(=O)c1ccccc1SCC(=O)Nc1ccc(N2CCOCC2)cc1	none
Oc1[nH]c(N=C2N=c3ccccc3=N2)c2ccccc12	IDE cell inh 26 | IDE inh confirm 20 | HEK cytotox 76
COc1cccc(-c2nn(C)c3sc(C(=O)Nc4ccc5c(c4)OCCO5)cc23)c1	IDE cell inh 24.9 | IDE inh confirm inactive | HEK cytotox inactive
CCCN1C(=O)/C(=C/c2c(N3CCNC(=O)C3CC(=O)OCC)nc3c(C)cccn3c2=O)SC1=S (configuration not stated)	TPT1 inhibitor 137, IDE cell inh 65 (not shown: Rpn11 inh) | IDE inh confirm 29 | HEK cytotox 32
CCN1CCc2c(sc(NC(=O)Nc3ccc(Cl)c(Cl)c3)c2C(N)=O)C1	IDE cell inh 109.9 | IDE inh confirm 58.5 | HEK cytotox inactive
O=S(=O)(NCc1cccs1)c1ccc(Cl)s1	none
COc1cc(SSc2cc(OC)cc([N+](=O)[O-])c2N)c(N)c([N+](=O)[O-])c1	IDE cell inh 21 | IDE inh confirm 18 | HEK cytotox 24
COc1cccc(NC(=O)N(C2CCCCC2)C(C)c2cccs2)c1 (configuration not stated)	none
CCOC(=O)N1CCN(S(=O)(=O)N2CCCC(C(=O)NC(C)c3ccccc3)C2)CC1 (configuration not stated)	IDE cell inh 18.3 | IDE inh confirm inactive | HEK cytotox inactive
O=C(CNC(=O)c1ccc(Oc2ccccc2)cc1)OCc1ccc(Br)cc1	IDE cell inh 28 | IDE inh confirm inactive | HEK cytotox inactive
Cc1ccc(C(C(=O)NCC2CCCO2)N(Cc2ccccc2)C(=O)c2ccc(-c3ccccc3)[nH]2)o1 (configuration not stated)	IDE cell inh 21 | IDE inh confirm inactive | HEK cytotox inactive
COc1ccccc1NC(=O)c1ccc(NC(=O)COC(=O)C2CCCO2)cc1 (configuration not stated)	none (no result: TPT1 inhibitor, IDE cell inh)
CCOC(=O)N1CCN(CC(O)COc2ccc(-c3ccccc3)cc2)CC1 (configuration not stated)	IDE cell inh 16.6 | IDE inh confirm inactive | HEK cytotox inactive
ClC1(Cl)CC1CSc1nc2ccccc2[nH]1 (configuration not stated)	none
Cn1c(-c2ccccc2)nc2cnccc21	none
Cc1cccc(C(=O)NC2CCN(C(=S)NCc3ccco3)CC2)c1	none
CN1CCN(C(=O)CCN2C(=O)/C(=C/c3cccc(Br)c3)SC2=S)CC1	IDE cell inh 19 | IDE inh confirm inactive | HEK cytotox 56
O=C(O)c1ccc(Nc2ncnc3c2cnn3Cc2ccccc2)cc1	IDE cell inh 17.0 | IDE inh confirm inactive | HEK cytotox inactive
O=C(Nc1nc2ccccc2s1)c1ccc(Cl)s1	none
CCC1CCCN1Cn1cnc2c([nH]c3ccc(Cl)cc32)c1=O (configuration not stated)	IDE cell inh 17.2 | IDE inh confirm inactive | HEK cytotox inactive
CC(NC(=S)Nc1c(Cl)cccc1OC(F)F)C(C)(C)C (configuration not stated)	none
COc1cc(-c2noc(CCCC(=O)Nc3cccnc3)n2)cc(OC)c1OC	IDE cell inh 16 | IDE inh confirm inactive | HEK cytotox inactive
Cc1ccc(C)c(NC(=O)C2(C)CCN2C(C)C)c1 (configuration not stated)	none (no result: IDE act, TPT1 inhibitor, IDE cell inh)
Cc1ccc(C(=O)N/C(=C\c2ccc(-c3cccc([N+](=O)[O-])c3)o2)C(=O)NC(C)(C)C)cc1	none
COc1cccc(C(=O)Nc2nc(-c3ccncc3)cs2)c1	IDE cell inh 26.4 | IDE inh confirm inactive | HEK cytotox inactive
COc1ccc(CNC(=O)N2CCN(c3cccc(C)c3C)CC2)cc1OC	IDE cell inh 17.5 | IDE inh confirm inactive | HEK cytotox inactive
COc1cc(/C=c2\s/c(=C(/C#N)C(=O)N3CCCC3)n(-c3ccccc3)c2=O)ccc1O	IDE cell inh 28.2 (not shown: Rpn11 inh) | IDE inh confirm 151.5 | HEK cytotox 29.5

Bioassay records from PubChem.
